Experimental data as given in ChEMBL document CHEMBL3588757, “Structure-based design, synthesis and biological testing of piperazine-linked bis-epipodophyllotoxin etoposide analogs” (Bioorg Med Chem, 2015).

What was measured:
UACC-257 [1] = experiment: Cytotoxicity against human UACC257 cells by SRB assay; format: functional
In short: (§1)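 NCI-60 panel screen; 5-dose testing giving GI50 per cell line, plus a single 10 µM one-dose test. Method details not given beyond the NCI screen.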

PC-3 [2] = experiment: Cytotoxicity against human PC3 cells assessed as cell growth at 5 uM by SRB assay; format: functional; conditions: read-out: Activity
SK-OV-3 = experiment: Cytotoxicity against human SKOV3 cells assessed as cell growth at 0.005 uM by SRB assay; format: functional; conditions: read-out: Activity
NCI-H226 [3] = experiment: Cytotoxicity against human NCI-H226 cells assessed as cell growth at 50 uM by SRB assay; format: functional; conditions: read-out: Activity
CAKI-1 [4] = experiment: Cytotoxicity against human Caki1 cells assessed as cell growth at 50 uM by SRB assay; format: functional; conditions: read-out: Activity
T47D [5] = experiment: Cytotoxicity against human T47D cells assessed as cell growth at 0.5 uM by SRB assay; format: functional; conditions: read-out: Activity
T47D [6] = experiment: Cytotoxicity against human T47D cells assessed as cell growth at 50 uM by SRB assay; format: functional; conditions: read-out: Activity
RPMI-8226 [7] = experiment: Cytotoxicity against human RPMI8226 cells assessed as cell growth at 0.005 uM by SRB assay; format: functional; conditions: read-out: Activity
OVCAR-5 = experiment: Cytotoxicity against human OVCAR5 cells assessed as cell growth at 0.5 uM by SRB assay; format: functional; conditions: read-out: Activity
HOP-92 = experiment: Cytotoxicity against human HOP92 cells assessed as cell growth at 5 uM by SRB assay; format: functional; conditions: read-out: Activity
In short: (§2)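 Measured in the NCI-60 human tumour cell line panel using five-dose testing. Growth was recorded at each dose for each cell line, and a GI50 was derived for each line.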

NCI-H322M [8] = experiment: Cytotoxicity against human NCI-H322M cells assessed as cell growth at 0.005 uM by SRB assay; format: functional; conditions: read-out: Activity
UACC-257 [9] = experiment: Cytotoxicity against human UACC257 cells assessed as cell growth at 0.05 uM by SRB assay; format: functional; conditions: read-out: Activity
BT-549 = experiment: Cytotoxicity against human BT549 cells assessed as cell growth at 0.5 uM by SRB assay; format: functional; conditions: read-out: Activity
HOP-62 [10] = experiment: Cytotoxicity against human HOP62 cells assessed as cell growth at 0.005 uM by SRB assay; format: functional; conditions: read-out: Activity; in short: as §2
SF-539 = experiment: Cytotoxicity against human SF539 cells assessed as cell growth at 0.05 uM by SRB assay; format: functional; conditions: read-out: Activity
OVCAR-3 = experiment: Cytotoxicity against human OVCAR3 cells assessed as cell growth at 0.05 uM by SRB assay; format: functional; conditions: read-out: Activity
HL-60(TB) = experiment: Cytotoxicity against human HL-60(TB) cells assessed as cell growth at 0.5 uM by SRB assay; format: functional; conditions: read-out: Activity; in short: as §2
SK-MEL-5 [11] = experiment: Cytotoxicity against human SK-MEL-5 cells assessed as cell growth at 0.05 uM by SRB assay; format: functional; conditions: read-out: Activity
PC-3 [12] = experiment: Cytotoxicity against human PC3 cells assessed as cell growth at 0.005 uM by SRB assay; format: functional; conditions: read-out: Activity
SK-MEL-5 [13] = experiment: Cytotoxicity against human SK-MEL-5 cells assessed as cell growth at 50 uM by SRB assay; format: functional; conditions: read-out: Activity
MCF7 [14] = experiment: Cytotoxicity against human MCF7 cells assessed as cell growth at 0.005 uM by SRB assay; format: functional; conditions: read-out: Activity
SW-620 = experiment: Cytotoxicity against human SW620 cells assessed as cell growth at 50 uM by SRB assay; format: functional; conditions: read-out: Activity
CCRF-CEM [15] = experiment: Cytotoxicity against human CCRF-CEM cells assessed as cell growth at 50 uM by SRB assay; format: functional; conditions: read-out: Activity
HCT-116 [16] = experiment: Cytotoxicity against human HCT116 cells assessed as cell growth at 5 uM by SRB assay; format: functional; conditions: read-out: Activity; in short: as §2
SNB-19 [17] = experiment: Cytotoxicity against human SNB19 cells by SRB assay; format: functional; in short: as §1
HOP-62 [18] = experiment: Cytotoxicity against human HOP62 cells assessed as cell growth at 0.05 uM by SRB assay; format: functional; conditions: read-out: Activity; in short: as §2
A498 = experiment: Cytotoxicity against human A498 cells assessed as cell growth at 0.05 uM by SRB assay; format: functional; conditions: read-out: Activity
K562 = experiment: Cytotoxicity against human K562 cells assessed as cell growth inhibition after 72 hrs by MTS assay; format: functional, cell-based; conditions: K562, 72 h
SNB-19 [19] = experiment: Cytotoxicity against human SNB19 cells assessed as cell growth at 0.05 uM by SRB assay; format: functional; conditions: read-out: Activity
[20] = Cytotoxicity against human Hs578T cells assessed as cell growth at 50 uM by SRB assay; format: functional; conditions: Hs-578T, read-out: Activity; in short: as §2
NCI-H460 = experiment: Cytotoxicity against human NCI-H460 cells assessed as cell growth at 50 uM by SRB assay; format: functional; conditions: read-out: Activity
NCI-H23 = experiment: Cytotoxicity against human NCI-H23 cells assessed as cell growth at 0.005 uM by SRB assay; format: functional; conditions: read-out: Activity
SNB-75 = experiment: Cytotoxicity against human SNB75 cells assessed as cell growth at 50 uM by SRB assay; format: functional; conditions: read-out: Activity
HCC 2998 = experiment: Cytotoxicity against human HCC2998 cells by SRB assay; format: functional; in short: as §2
CAKI-1 [21] = experiment: Cytotoxicity against human Caki1 cells assessed as cell growth at 0.5 uM by SRB assay; format: functional; conditions: read-out: Activity
HCT-15 = experiment: Cytotoxicity against human HCT15 cells assessed as cell growth at 0.5 uM by SRB assay; format: functional; conditions: read-out: Activity; in short: as §2
PC-3 [22] = experiment: Cytotoxicity against human PC3 cells assessed as cell growth at 0.5 uM by SRB assay; format: functional; conditions: read-out: Activity
[23] = Cytotoxicity against human Hs578T cells by SRB assay; format: functional; conditions: Hs-578T; in short: as §2
HCT-116 [24] = experiment: Cytotoxicity against human HCT116 cells by SRB assay; format: functional; in short: as §2
MCF7 [25] = experiment: Cytotoxicity against human MCF7 cells assessed as cell growth at 50 uM by SRB assay; format: functional; conditions: read-out: Activity
RPMI-8226 [26] = experiment: Cytotoxicity against human RPMI8226 cells assessed as cell growth at 0.5 uM by SRB assay; format: functional; conditions: read-out: Activity
CAKI-1 [27] = experiment: Cytotoxicity against human Caki1 cells assessed as cell growth at 0.05 uM by SRB assay; format: functional; conditions: read-out: Activity
CCRF-CEM [28] = experiment: Cytotoxicity against human CCRF-CEM cells assessed as cell growth at 0.5 uM by SRB assay; format: functional; conditions: read-out: Activity
NCI-H226 [29] = experiment: Cytotoxicity against human NCI-H226 cells assessed as cell growth at 0.5 uM by SRB assay; format: functional; conditions: read-out: Activity
NCI-H322M [30] = experiment: Cytotoxicity against human NCI-H322M cells assessed as cell growth at 0.5 uM by SRB assay; format: functional; conditions: read-out: Activity
[31] = read-out: LC50 (the source's name)
[32] = read-out: pLC50 (the source's name) (converted)

`COc1cc([C@@H]2c3cc4c(cc3[C@@H](NC(=O)CN3CCN(CCCCCCCCCCN5CCN(CC(=O)N[C@@H]6c7cc8c(cc7[C@@H](c7cc(OC)c(O)c(OC)c7)[C@H]7C(=O)OC[C@@H]76)OCO8)CC5)CC3)[C@H]3COC(=O)[C@H]23)OCO4)cc(OC)c1O` gave a GI50 (UACC-257 [1]; read-out: GI50) of 679 nM, a CC50 (UACC-257 [1]; [31]) of 2630 nM and a TGI (UACC-257 [1]; read-out: TGI) of 1340 nM. For the same compound, the GI50 (UACC-257 [1]; read-out: pGI50 (converted)) was 676 nM, the CC50 (UACC-257 [1]; [32]) was 2630 nM and the TGI (UACC-257 [1]; read-out: pTGI (converted)) was 1350 nM. The growth at 5 µM (PC-3 [2]) was 17%, the growth at 0.005 µM (SK-OV-3) was 98% and the growth at 50 µM (NCI-H226 [3]) was -95%. For the same compound, the growth at 50 µM (CAKI-1 [4]) was -97%, the growth at 0.5 µM (T47D [5]) was 49% and the growth at 50 µM (T47D [6]) was -40%. It also gave a growth at 0.005 µM (RPMI-8226 [7]) of 89%, a growth at 0.5 µM (OVCAR-5) of 63% and a growth at 5 µM (HOP-92) of -9%. It also gave a growth at 0.005 µM (NCI-H322M [8]) of 96%, a growth at 0.05 µM (UACC-257 [9]) of 97% and a growth at 0.5 µM (BT-549) of 58%. For the same compound, the growth at 0.005 µM (HOP-62 [10]) was 88%, the growth at 0.05 µM (SF-539) was 74% and the growth at 0.05 µM (OVCAR-3) was 73%. For the same compound, the growth at 0.5 µM (HL-60(TB)) was 15%, the growth at 0.05 µM (SK-MEL-5 [11]) was 96% and the growth at 0.005 µM (PC-3 [12]) was 99%. It also gave a growth at 50 µM (SK-MEL-5 [13]) of -68%, a growth at 0.005 µM (MCF7 [14]) of 90% and a growth at 50 µM (SW-620) of -89%. The growth at 50 µM (CCRF-CEM [15]) was 2%, the growth at 5 µM (HCT-116 [16]) was -15% and the GI50 (SNB-19 [17]; read-out: GI50) was 352 nM. The CC50 (SNB-19 [17]; [31]) was 2790 nM, the TGI (SNB-19 [17]; read-out: TGI) was 1100 nM and the GI50 (SNB-19 [17]; read-out: pGI50 (converted)) was 355 nM. It also gave a CC50 (SNB-19 [17]; [32]) of 2820 nM, a TGI (SNB-19 [17]; read-out: pTGI (converted)) of 1100 nM and a growth at 0.05 µM (HOP-62 [18]) of 48%. It also gave a growth at 0.05 µM (A498) of 72%, an IC50 (K562) of 44 nM and a growth at 0.05 µM (SNB-19 [19]) of 93%. It also gave a growth at 50 µM [20] of -22%, a growth at 50 µM (NCI-H460) of -81% and a growth at 0.005 µM (NCI-H23) of 95%. For the same compound, the growth at 50 µM (SNB-75) was -26%, the GI50 (HCC 2998; read-out: GI50) was 1090 nM and the CC50 (HCC 2998; [31]) was 20500 nM. The TGI (HCC 2998; read-out: TGI) was 8390 nM, the GI50 (HCC 2998; read-out: pGI50 (converted)) was 1100 nM and the CC50 (HCC 2998; [32]) was 20400 nM. The TGI (HCC 2998; read-out: pTGI (converted)) was 8320 nM, the growth at 0.5 µM (CAKI-1 [21]) was 81% and the growth at 0.5 µM (HCT-15) was 45%. For the same compound, the growth at 0.5 µM (PC-3 [22]) was 61%, the GI50 ([23]; read-out: GI50) was 2800 nM and the CC50 [23, 31] was greater than 50000 nM. For the same compound, the TGI ([23]; read-out: TGI) was 22200 nM, the GI50 ([23]; read-out: pGI50 (converted)) was 2820 nM and the CC50 [23, 32] was greater than 50100 nM. The TGI ([23]; read-out: pTGI (converted)) was 22400 nM, the GI50 (HCT-116 [24]; read-out: GI50) was 1000 nM and the CC50 (HCT-116 [24]; [31]) was 46500 nM. For the same compound, the TGI (HCT-116 [24]; read-out: TGI) was 3460 nM, the GI50 (HCT-116 [24]; read-out: pGI50 (converted)) was 1000 nM and the CC50 (HCT-116 [24]; [32]) was 46800 nM. For the same compound, the TGI (HCT-116 [24]; read-out: pTGI (converted)) was 3470 nM, the growth at 50 µM (MCF7 [25]) was -60% and the growth at 0.5 µM (RPMI-8226 [26]) was -2%. It also gave a growth at 0.05 µM (CAKI-1 [27]) of 89%, a growth at 0.5 µM (CCRF-CEM [28]) of 4% and a growth at 0.5 µM (NCI-H226 [29]) of 49%. The growth at 0.5 µM (NCI-H322M [30]) was 45%.
